Results reported in ChEMBL document CHEMBL1132730, “Design, synthesis, and discovery of 3-piperazinyl-3,4-dihydro-2(1H)-quinolinone derivatives: a novel series of mixed dopamine D2/D4 receptor antagonists” (Bioorg Med Chem Lett, 2000).

Key:
[1] = biological target: T1, Alpha adrenergic receptor 1A and 1B (Rattus norvegicus, UniProt P15823+P43140); test: Binding affinity at Alpha-1 adrenergic receptor in rat brain homogenates by [3H]- prazosin displacement.; assay type: tissue-based
T1 sequence (P15823 whole entry): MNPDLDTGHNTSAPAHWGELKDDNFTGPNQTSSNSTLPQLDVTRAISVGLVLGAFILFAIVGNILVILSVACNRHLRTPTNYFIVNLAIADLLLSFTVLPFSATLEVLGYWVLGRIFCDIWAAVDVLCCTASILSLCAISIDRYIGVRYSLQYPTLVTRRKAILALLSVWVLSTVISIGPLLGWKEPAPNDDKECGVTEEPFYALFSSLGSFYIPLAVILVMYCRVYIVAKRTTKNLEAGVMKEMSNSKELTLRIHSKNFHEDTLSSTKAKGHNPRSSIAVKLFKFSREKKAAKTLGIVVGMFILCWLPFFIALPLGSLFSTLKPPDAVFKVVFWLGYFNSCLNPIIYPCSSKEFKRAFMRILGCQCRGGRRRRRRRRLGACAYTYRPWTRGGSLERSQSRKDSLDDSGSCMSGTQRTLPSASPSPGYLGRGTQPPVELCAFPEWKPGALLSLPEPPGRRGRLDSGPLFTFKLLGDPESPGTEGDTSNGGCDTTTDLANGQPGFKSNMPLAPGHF
T1 sequence (P43140 whole entry): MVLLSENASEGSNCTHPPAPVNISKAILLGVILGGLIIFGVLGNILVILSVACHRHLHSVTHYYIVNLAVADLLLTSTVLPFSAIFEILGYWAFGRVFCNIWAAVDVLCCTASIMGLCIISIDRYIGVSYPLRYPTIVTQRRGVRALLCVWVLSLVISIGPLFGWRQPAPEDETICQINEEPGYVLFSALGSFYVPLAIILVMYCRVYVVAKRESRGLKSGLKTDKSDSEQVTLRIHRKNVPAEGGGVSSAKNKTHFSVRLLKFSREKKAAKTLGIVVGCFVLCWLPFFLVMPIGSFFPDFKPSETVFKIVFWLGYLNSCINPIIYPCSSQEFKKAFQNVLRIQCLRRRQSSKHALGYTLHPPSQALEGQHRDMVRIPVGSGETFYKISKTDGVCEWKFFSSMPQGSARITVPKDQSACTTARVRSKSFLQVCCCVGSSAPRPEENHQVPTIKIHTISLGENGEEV

D(2) dopamine receptor [2] = biological target: T2, D(2) dopamine receptor (Homo sapiens, UniProt P14416); test: Binding affinity at human Dopamine receptor D2 by [3H]- YM 09151 displacement; Not active.
T2 sequence (P14416 whole entry): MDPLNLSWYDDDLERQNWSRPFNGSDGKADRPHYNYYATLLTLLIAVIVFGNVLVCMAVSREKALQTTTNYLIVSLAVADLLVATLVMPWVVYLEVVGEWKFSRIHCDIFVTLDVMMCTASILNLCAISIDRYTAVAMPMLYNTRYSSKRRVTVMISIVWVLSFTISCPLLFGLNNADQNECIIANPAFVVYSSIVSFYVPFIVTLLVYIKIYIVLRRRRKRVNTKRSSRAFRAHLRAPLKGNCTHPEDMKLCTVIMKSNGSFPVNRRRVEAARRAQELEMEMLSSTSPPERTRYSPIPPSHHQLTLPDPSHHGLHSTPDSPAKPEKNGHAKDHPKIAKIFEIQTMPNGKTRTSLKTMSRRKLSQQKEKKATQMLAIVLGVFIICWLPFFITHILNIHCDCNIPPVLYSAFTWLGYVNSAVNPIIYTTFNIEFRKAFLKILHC
Method in brief: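 Competitive radioligand displacement on cloned human D2 receptor, with [3H]YM 09151 as the displaced ligand.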

D(4) dopamine receptor [3] = biological target: T3, D(4) dopamine receptor (Homo sapiens, UniProt P21917); test: Binding affinity at human Dopamine receptor D4 by [3H]- YM 09151 displacement; Not active.
T3 sequence (P21917 whole entry): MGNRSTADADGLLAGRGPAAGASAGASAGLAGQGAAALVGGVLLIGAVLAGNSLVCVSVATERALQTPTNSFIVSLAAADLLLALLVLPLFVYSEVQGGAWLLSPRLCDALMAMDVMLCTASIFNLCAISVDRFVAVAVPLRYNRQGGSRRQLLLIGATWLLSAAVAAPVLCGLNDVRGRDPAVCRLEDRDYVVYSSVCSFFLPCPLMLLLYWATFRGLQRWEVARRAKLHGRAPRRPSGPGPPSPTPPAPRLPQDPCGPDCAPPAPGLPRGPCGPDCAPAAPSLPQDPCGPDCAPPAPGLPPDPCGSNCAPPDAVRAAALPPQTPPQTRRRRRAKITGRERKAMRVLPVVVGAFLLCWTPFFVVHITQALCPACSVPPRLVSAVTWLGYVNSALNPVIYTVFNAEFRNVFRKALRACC

D(2) dopamine receptor [4] = biological target: T2, D(2) dopamine receptor
D(4) dopamine receptor [5] = biological target: T3, D(4) dopamine receptor; test: Binding affinity at human Dopamine receptor D4 by [3H]- YM 09151 displacement.

| SMILES | Ki [1] [nM] | Ki (D(2) dopamine receptor [2]) | Ki (D(4) dopamine receptor [3]) | Ki (D(2) dopamine receptor [4]) [nM] | Ki (D(4) dopamine receptor [5]) [nM] |
| --- | --- | --- | --- | --- | --- |
| Clc1ccc(N2CCN(C[C@H]3C[C@@H]3c3ccccc3)CC2)c(Cl)c1 | 322 |  |  |  |  |
| CCOC(=O)C1(N2CCN(Cc3ccc(Cl)cc3)CC2)Cc2ccccc2NC1=O (stereo unspecified) |  | Not Active | Not Active |  |  |
| CCN1C(=O)C(N2CCN(Cc3ccc(C)cc3)CC2)CCc2ccccc21 (stereo unspecified) | 815 |  |  | > 1000 | 2960 |
| Cc1ccc(CN2CCN(C3(C)C(=O)N(C)c4ccccc43)CC2)cc1 (stereo unspecified) | > 10000 |  |  | > 1000 | > 1000 |
| CN(C(=O)CN1CCN(Cc2ccc(Cl)cc2)CC1)c1ccccc1 | > 10000 |  |  | > 1000 | 59 |
| CCN1C(=O)C(CC)(N2CCN(Cc3ccc(Cl)cc3)CC2)c2ccccc21 (stereo unspecified) | > 10000 |  |  | > 1000 | 7020 |
| CCN1C(=O)C(CC)(N2CCN(Cc3ccc(C)cc3)CC2)c2ccccc21 (stereo unspecified) | > 10000 |  |  | > 1000 | > 1000 |
| Cc1ccc(CN2CCN(C3CCc4ccccc4N(C)C3=O)CC2)cc1 (stereo unspecified) | 2038 |  |  | > 1000 | 4380 |
| CN1C(=O)C(N2CCN(Cc3ccc(Cl)cc3)CC2)Cc2ccccc21 (stereo unspecified) | 2003 |  |  | 133 | 4 |
| O=C1Nc2ccccc2C1N1CCN(Cc2ccc(Cl)cc2)CC1 (stereo unspecified) | > 10000 |  |  | > 1000 | > 1000 |
| CCOC(=O)C(Cc1ccccc1[N+](=O)[O-])(C(=O)OCC)N1CCN(Cc2ccc(Cl)cc2)CC1 |  | Not Active | Not Active |  |  |
| CN1C(=O)C(N2CCN(Cc3ccc(Cl)cc3)CC2)CCc2ccccc21 (stereo unspecified) | 2878 |  |  | 7370 | 2470 |
| CCOC(=O)C(C(=O)OCC)N1CCN(Cc2ccc(Cl)cc2)CC1 |  | Not Active | Not Active |  |  |
| CCOC(=O)C(Cc1ccccc1N)(C(=O)OCC)N1CCN(Cc2ccc(Cl)cc2)CC1 |  | Not Active | Not Active |  |  |
| Fc1ccc(OC[C@@H]2CC[C@H]3CN(c4ncc(F)cn4)CCN3C2)cc1 |  | Not Active | Not Active |  |  |
| O=C1Nc2ccccc2CCC1I (stereo unspecified) |  | Not Active | Not Active |  |  |
| Cc1ccc(CN2CCN(C3CCc4ccccc4NC3=O)CC2)cc1 (stereo unspecified) | 3120 |  |  | > 1000 | > 1000 |
| O=C1Nc2ccccc2CCC1N1CCN(Cc2ccc(Cl)cc2)CC1 (stereo unspecified) | 9591 |  |  | > 1000 | > 1000 |
| Clc1ccc(CN2CCNCC2)cc1 |  | Not Active | Not Active |  |  |
| O=C1Nc2ccccc2CC1N1CCN(Cc2ccc(Cl)cc2)CC1 (stereo unspecified) | 2003 |  |  | 1370 | 100 |
| CCN1C(=O)C(N2CCN(Cc3ccc(Cl)cc3)CC2)CCc2ccccc21 (stereo unspecified) | 2678 |  |  | > 1000 | 1510 |
| O=C1Nc2ccccc2C1Cl (stereo unspecified) |  | Not Active | Not Active |  |  |
| CN1C(=O)C(C)(N2CCN(Cc3ccc(Cl)cc3)CC2)c2ccccc21 (stereo unspecified) | > 10000 |  |  | > 1000 | > 1000 |
| Cc1ccc(CN2CCN(C3C(=O)Nc4ccccc43)CC2)cc1 (stereo unspecified) | > 10000 |  |  | > 1000 | > 1000 |
| CCN1C(=O)C(N2CCN(Cc3ccc(Cl)cc3)CC2)Cc2ccccc21 (stereo unspecified) | 1265 |  |  | 21 | 4 |
| Cc1cnc(N2CCN(Cc3c[nH]c(-c4ccccc4)n3)CC2)nc1 |  | Not Active | Not Active |  |  |
| Clc1ccc(N2CCN(Cc3c[nH]c4ncccc34)CC2)cc1 [L-745870] |  | Not Active | Not Active |  |  |
| NS(=O)(=O)c1ccc(N2CCN(CC[C@@H]3OCCc4ccccc43)CC2)cc1 [SONEPIPRAZOLE] |  | Not Active | Not Active |  |  |
